BaF3 parental = counter-screen for JAK2V617F inhibitors: parental Ba/F3 viability inhibitors | CellTiter-Glo ATP luminescence | inhibition, % at 5.6 µM | hit rate 1.1% among 220,000;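 active = inhibition above a per-campaign cutoff, the mean inhibition of all tested compounds plus 3 SD, cut at about 27% in these data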;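 also: 0% = DMSO wells and 100% = JAK Inhibitor I control wells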
APP 5UTR inh = APP translation inhibition; SH-SY5Y APP 5'UTR-luciferase reporter, luminescence; AID 1285; hit rate 0.82% among 190,000; inhibition, % at 2 µM;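 active = inhibition above a set limit, derived from the sample mean plus 3 SD, cut at about 45% in these data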
IEC-6 tox = IEC-6 cytotoxicity, counter-screen for KLF5 inhibitors; luminescence viability; inhibition, % at 5 µM; hit rate 0.78% among 290,000; AID 1825; in the data active = inhibition above about 22%;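 also: 0% = plate median of test compound wells and 100% = cytotoxic reference compound wells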
MT stabilizer = microtubule stabilizers in HeLa cells | HeLa tubulin immunostaining HCS, 24 h; share of cells brighter than vehicle mean+2SD | AID 2205 | hit rate 0.83% among 200,000 | % tubulin-high responders, % at 10 µM;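 active = plate Z-score above 3 for both tubulin-high and condensed-nucleus cell shares, with cell loss under 80%, at 10 µM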;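 also: anti alpha tubulin signal scored within the nucleus-defined area of each cell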
Ba/F3 V617F tox = loss of viability in JAK2V617F-driven Ba/F3 cells; Ba/F3 EpoR-JAK2V617F viability, ATP luminescence; inhibition, % at 5.6 µM; hit rate 1.1% among 220,000; AID 1446;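 active = inhibition above the campaign mean plus 3 SD over all tested compounds, cut at about 24% in these data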;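 also: cytokine-independent growth of Ba/F3 cells driven by EpoR plus mutant JAK2; 0% = DMSO-treated cells and 100% = JAK inhibitor I control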
b-catenin transl = modulators of beta-catenin nuclear translocation | HeLa beta-catenin nuclear translocation, immunofluorescence imaging | nuclear translocation activity, % at 5 µM | hit rate 0.3% among 190,000 | AID 1665;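 active = nuclear translocation activity above 50% at 5 µM, with a well cell count of 50 or more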;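 also: per-cell ratio of nuclear to cytoplasmic median beta-catenin stain intensity; plate controls were DMSO negative control for no effect and GSK-3 inhibitor IX positive control for full effect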
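assay system = human HeLa cells, endogenous beta-catenin | times = compound treatment 24 h, 37°C, 5% CO2 | detection = Anti-beta-catenin immunofluorescence on PFA-fixed, Triton-permeabilized cells, DAPI nuclei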
* = called active by the depositor; x = no result given. An excerpt weighted towards active compounds, which were near 2.2% of everything screened.

SMILES | BaF3 parental | APP 5UTR inh | IEC-6 tox | MT stabilizer | Ba/F3 V617F tox | b-catenin transl
CS(=O)(=O)Nc1cccc(C2=NN(C(=O)c3ccco3)C(c3ccco3)C2)c1 (centres undefined) | x | x | -1 | x | x | x
c1ccc(-c2c[nH]c3[n+]2CCCCC3)cc1 | 6 | 7 | 0 | 2 | 3 | x
CCC(C)n1c(SCC(=O)Nc2cc(C)on2)nc2ccccc2c1=O (centres undefined) | 5 | 14 | -1 | 39* | -2 | -1
Cc1ccc(C)c(-c2cc(C(=O)N/N=C/c3cccnc3)c3ccccc3n2)c1 | x | x | 4 | x | x | x
CN1/C(=C\C(=O)c2cncc(Br)c2)C(C)(C)c2ccccc21 | 70* | -1 | -2 | 3 | 62* | -5
CCC(C)[C@@H]1NC(=O)N(CCCN2CCCC2=O)C1=O (some centres undefined) | x | x | -4 | x | x | x
COCC(=O)N1CCC(Oc2ccc(C(=O)N(C)CCCC3CCCC3)cc2)CC1 | x | x | 1 | x | x | x
Cc1ccc(-c2cc(C(=O)N/N=C/c3c(C)nn(-c4ccccc4)c3C)[nH]n2)cc1 | 2 | 95* | 4 | 4 | 1 | 102*
C#CCn1cc(/C=N/NC(=O)c2cc3ccccc3o2)c2ccccc21 | 3 | -4 | 2 | 27* | -2 | 2
COc1ccc(C2=NN(C(=O)CSc3nc4ccccc4s3)C(c3ccc(F)cc3)C2)cc1 (centres undefined) | -3 | 81* | -2 | 4 | -7 | 1
CC1=CC(=O)C(C(C)C)=C/C1=N/OS(=O)(=O)c1ccccc1 | 104* | x | -1 | x | 99* | 1
CCOC(=O)/C(=C/C=C1\Sc2cc(C)c(C)cc2N1CC)C(C)=O | 9 | -26 | -2 | 2 | 7 | 0
COc1c(Cl)cnn(-c2ccc(C)cc2)c1=O | 10 | 13 | -5 | 2 | 6 | -5
CCS(=O)(=O)c1ccc(N=Nc2ccc(O)c3ncccc23)c(OC)c1 | 8 | 63* | -9 | 3 | 0 | 2
O=C(O)COc1ccc(-c2nccc(-c3ccccn3)n2)cc1 | -1 | 63* | -2 | 3 | -3 | 0
Cn1cnc(S(=O)(=O)N2CCN(c3cccc(C(F)(F)F)c3)CC2)c1 | x | x | 6 | x | x | x
Fc1ccccc1C1c2[nH]c3ccccc3c2CCN1Cc1cccn1-c1ncccn1 (centres undefined) | 6 | -11 | -3 | 3 | 1 | -1
O=C1NC(=Nc2ccccc2)S/C1=C\C=C\c1ccco1 | -1 | -13 | -8 | 17* | -3 | 4
CS(=O)(=O)N1CCN(c2c(Cl)cccc2[N+](=O)[O-])CC1 | 51* | 0 | 1 | 2 | 4 | 0
OC1(c2ccc(Cl)cc2)CCN(Cc2cn[nH]c2-c2ccccc2)CC1 | -1 | x | 14 | x | 13 | -4
CCCCn1c(=O)[nH]c(=O)c2c1nc(CN1C(=O)c3ccccc3S1(=O)=O)n2CCC | 3 | -19 | -6 | 0 | 0 | 1
Cc1nc2ccc(NS(=O)(=O)c3c(C)c(C)cc(C)c3C)cc2s1 | 8 | -16 | 9 | 44* | 1 | 2
O=C(Cc1ccccc1)NCc1ccc(-n2cccc2)cc1 | 5 | 1 | 5 | 4 | 8 | 52*
COc1ccc(OCC(O)CNC(C)c2ccccc2)cc1 (centres undefined) | x | x | 7 | x | x | x
O=C(O)c1cccc(-c2ccc(/C=N/NC(=O)c3cccnc3)o2)c1 | 28* | -5 | -7 | 3 | 0 | -2
SMILES | BaF3 parental | APP 5UTR inh | IEC-6 tox | MT stabilizer | Ba/F3 V617F tox | b-catenin transl
CC(CNC(=O)c1ccc(OC2CCN(Cc3ccccn3)CC2)cc1)c1ccccc1 (centres undefined) | x | x | 3 | x | x | x
Cc1cc(C(=O)CN2C(=O)c3ccccc3S2(=O)=O)c(C)n1CC1CCCO1 (centres undefined) | 1 | 86* | -3 | 6 | -3 | -4
O=C(N/N=C/c1cccc2ccccc12)c1cc2ccccc2o1 | x | x | 9 | x | x | x
Cc1cc(/C=c2/sc3nc4ccccc4n3c2=O)c(C)n1-c1ccccn1 | 0 | 60* | 5 | 1 | -1 | 1
On1onc2c3cc(-c4ccccc4)nc3ccc21 | 97* | 61* | 3 | 2 | 100* | 3
O=[N+]([O-])c1cccc(-c2csc(N/N=C/c3cccc(O)c3)n2)c1 | 2 | -52 | 6 | 3 | -1 | -1
CCC(C)OC(=O)C[N+](C)(C)CCOC1CC2CCC1(C)C2(C)C (centres undefined) | 74* | -2 | 1 | 5 | 82* | 0
O=C(COC(=O)Cc1ccccc1F)Nc1cccc(S(=O)(=O)NC2=NCCCCC2)c1 | 6 | 13 | 2 | 2 | 2 | -4
C=CCNC(=O)CN1CCN(Cc2ccc3c(c2)OCO3)CC1 | x | x | -4 | x | x | x
Cc1ccc(C(=O)Nc2nc(C)c(C(=O)Nc3ccc4c(c3)CCC4)s2)cc1 | 9 | 66* | 16 | 3 | 3 | 183*
Cc1ccccc1C1c2[nH]c3ccccc3c2CCN1Cc1cccn1-c1ncccn1 (centres undefined) | 32* | x | 7 | x | 2 | 1
O=C(Nc1ccccc1)N1CCc2c([nH]c3ccccc23)C1C(F)(F)F (centres undefined) | 0 | x | 0 | x | -2 | -2
CCn1c(C)[n+](CC(O)COCC2CC=CCC2)c2ccccc21 (centres undefined) | 41* | 4 | -3 | 1 | 27* | x
COC(C(=O)N/N=C(\C)c1ccc(O)cc1)c1ccccc1 (centres undefined) | x | x | 5 | x | x | x
COc1ccc(CC(=O)NCc2cccs2)cc1 | 23 | 10 | 17 | 43* | 8 | 54*
CCOC(=O)C1=C(C)N(C)C(=O)NC1c1cc2c(cc1[N+](=O)[O-])OCO2 (centres undefined) | 3 | -5 | -13 | 4 | -2 | -1
CC(C)CCNC(=O)CCc1nnc(COc2ccccc2)o1 | 81* | -17 | -2 | 1 | 0 | 0
Fc1ccc(-n2cc(-c3ccccc3)c3c(N4CCOCC4)ncnc32)cc1 | 6 | 12 | 4 | 3 | 1 | -3
CCN(Cc1ccccc1)C(=O)COC(=O)c1cc(=O)[nH]c2ccccc12 | -3 | -11 | -13 | 2 | -1 | 1
Cc1ccc(Cl)cc1N1CCN(C(=O)Cc2csc(Nc3nc(=S)[nH]c4ccccc34)n2)CC1 | 8 | 6 | 3 | 9.5* | 2 | -1
CCSc1nnc(NC(=O)c2ccc3c(c2)OCO3)s1 | 93* | -53 | -5 | 3 | -1 | 2
COc1cccc(/C=N/Nc2nccnc2Cl)c1O | 94* | 51* | 7 | 5 | 95* | 2
CC(=O)c1ccc(S(=O)(=O)N2CCC(c3nc4ccccc4[nH]3)CC2)cc1 | x | x | 1 | x | x | x
COc1ccc(-c2cn3cc(Br)cnc3n2)cc1 | 4 | -100 | 5 | 20* | 1 | 1
Cn1c(-c2ccccc2)c[n+]2c1-c1ccccc1C2 | 63* | -9 | 5 | 6 | 85* | 3
SMILES | BaF3 parental | APP 5UTR inh | IEC-6 tox | MT stabilizer | Ba/F3 V617F tox | b-catenin transl
COc1ccc(CCNc2nc(-c3sc(C)nc3C)cs2)cc1OC | 4 | 55* | 1 | 2 | -1 | x
COCCNCC(=O)Nc1ccccc1Sc1ccccc1 | 1 | 7 | -4 | 4 | -4 | 0
O=C(Nc1nccs1)c1cn(-c2ccccc2)nc1-c1ccccc1 | 5 | -1 | 4 | 34* | 6 | x
Cc1occc1C(=O)N1CCN(c2ncccn2)CC1 | 92* | -21 | -1 | 3 | -1 | -1
COc1ccccc1/C=N/NC(=O)c1ccc(NC(=O)c2cccc([N+](=O)[O-])c2)cc1 | 9 | 5 | -3 | 1 | -3 | 0
NNC(=O)c1cc2c(s1)CCCCCC2 | 5 | 70* | 7 | 3 | -3 | 0

Source: PubChem
